By IC50 is commonly meant the concentration that gives 50% inhibition. As a reminder, the half-life is how long it takes for the measured level to halve.

A value given as a limit tells only on which side of the number the result lay.

One series has as its system A375 (human). Put plainly: Antiproliferative activity against human A375 cells after 46 hrs. The conditions noted are these: A375, 46 h.
Series [1] addresses Phosphatidylinositol 4,5-bisphosphate 3-kinase catalytic subunit alpha isoform (Bos taurus, UniProt P32871). Description: Inhibition of GST-tagged bovine PI3K p110-alpha by SPA. In a few lines: (§1)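 Radiometric SPA. Enzyme and compound (in DMSO) in 20 mM Tris-HCl pH 7.4, 160 mM NaCl, 2 mM DTT, 30 mM MgCl2, 0.4 mM EDTA, 0.4 mM EGTA. Stopped with wheat germ agglutinin-coated SPA beads in PBS, then centrifuged. IC50 is the mean of at least two determinations.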

Series [2] addresses Phosphatidylinositol 4-phosphate 3-kinase C2 domain-containing subunit beta (Homo sapiens, UniProt O00750). Put plainly: Inhibition of Glu-tagged PI3K C2-beta by SPA. In a few lines: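 SPA as for the class I isoforms, but the PI3K C2β buffer is 20 mM Tris-HCl pH 7.4, 160 mM NaCl, 2 mM DTT, 5 mM MgCl2, 15 mM CaCl2, 0.4 mM EDTA. Run 120 min at room temperature. Captured on WGA-coated SPA beads. IC50 is the mean of at least two determinations.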

In series [3] the test system is HeLa. Put plainly: Suppression of tumor growth in BALB/c nu/nu mouse implanted with human HeLa cells at 25 mg/kg, ip after 2 weeks relative to control. Format: functional. The conditions noted are these: route intraperitoneal. A digest of the protocol:
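HeLa xenografts in nude mice, five animals per group. Dosing began when tumours reached about 100 mm³. 25 mg/kg (as free base) given ip once daily for 2 weeks, suspended in 20% hydroxypropyl-β-cyclodextrin/saline; the vehicle group served as control. Tumour volume = 1/2 × (short diameter)² × (long diameter).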

Series [4] concerns the target Phosphatidylinositol 4,5-bisphosphate 3-kinase catalytic subunit gamma isoform (Homo sapiens, UniProt P48736). Put plainly: Inhibition of His-tagged PI3K p110gamma by SPA. In a few lines:
as §1

The subject of series [5] is HeLa. Description: Antiproliferative activity against human HeLa cells after 46 hrs. Type of series: functional, cell-based. A digest of the protocol:
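Serum-induced proliferation. Compound (1 µL) spotted into wells, then 1×10^4 cells added. After 46 h incubation, Alamar Blue added; fluorescence read 2 h later at ex 544/em 590 nm.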

Series [6] addresses Phosphatidylinositol 4,5-bisphosphate 3-kinase catalytic subunit beta isoform (Homo sapiens, UniProt P42338). Put plainly: Inhibition of GST-tagged human PI3K p110-beta by SPA. A digest of the protocol:
as §1

Series [7] is described as follows: Half life in ip dosed mouse. The conditions noted are these: in vivo. Type of series: ADME, organism-based. A digest of the protocol: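 Mice dosed intraperitoneally. Plasma half-life determined by HPLC/MS/MS.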

Chain of Phosphatidylinositol 4,5-bisphosphate 3-kinase catalytic subunit alpha isoform (P32871 whole entry, canonical isoform): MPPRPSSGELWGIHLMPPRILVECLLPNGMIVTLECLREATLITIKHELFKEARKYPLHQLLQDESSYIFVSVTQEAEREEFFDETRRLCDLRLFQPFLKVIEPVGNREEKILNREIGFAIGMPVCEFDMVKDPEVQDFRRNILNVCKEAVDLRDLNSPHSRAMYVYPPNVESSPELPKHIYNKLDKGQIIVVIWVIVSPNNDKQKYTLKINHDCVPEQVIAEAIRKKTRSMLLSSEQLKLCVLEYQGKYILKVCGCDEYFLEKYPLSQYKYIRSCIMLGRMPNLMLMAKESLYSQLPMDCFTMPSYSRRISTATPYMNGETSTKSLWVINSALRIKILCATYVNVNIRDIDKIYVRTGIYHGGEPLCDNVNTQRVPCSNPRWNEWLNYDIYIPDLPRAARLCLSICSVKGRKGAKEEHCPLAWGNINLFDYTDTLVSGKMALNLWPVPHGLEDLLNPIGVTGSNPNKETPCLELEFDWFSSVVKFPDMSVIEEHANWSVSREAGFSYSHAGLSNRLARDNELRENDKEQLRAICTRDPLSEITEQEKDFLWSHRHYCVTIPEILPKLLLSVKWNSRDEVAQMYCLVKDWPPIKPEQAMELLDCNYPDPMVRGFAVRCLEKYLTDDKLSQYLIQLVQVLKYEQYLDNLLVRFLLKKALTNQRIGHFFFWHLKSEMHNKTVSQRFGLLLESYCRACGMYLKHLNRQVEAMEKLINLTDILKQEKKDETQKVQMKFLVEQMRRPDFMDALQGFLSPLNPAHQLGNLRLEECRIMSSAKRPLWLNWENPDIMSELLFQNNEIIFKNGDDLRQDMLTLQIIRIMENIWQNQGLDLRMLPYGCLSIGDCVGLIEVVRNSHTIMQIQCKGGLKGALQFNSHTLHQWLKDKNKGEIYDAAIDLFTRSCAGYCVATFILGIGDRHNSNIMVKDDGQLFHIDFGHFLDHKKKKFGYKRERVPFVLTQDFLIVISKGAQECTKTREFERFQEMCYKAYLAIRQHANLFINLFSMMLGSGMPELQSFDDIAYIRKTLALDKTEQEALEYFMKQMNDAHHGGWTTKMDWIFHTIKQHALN
Chain of Phosphatidylinositol 4-phosphate 3-kinase C2 domain-containing subunit beta (O00750 whole entry, the tested form may be a part, canonical isoform): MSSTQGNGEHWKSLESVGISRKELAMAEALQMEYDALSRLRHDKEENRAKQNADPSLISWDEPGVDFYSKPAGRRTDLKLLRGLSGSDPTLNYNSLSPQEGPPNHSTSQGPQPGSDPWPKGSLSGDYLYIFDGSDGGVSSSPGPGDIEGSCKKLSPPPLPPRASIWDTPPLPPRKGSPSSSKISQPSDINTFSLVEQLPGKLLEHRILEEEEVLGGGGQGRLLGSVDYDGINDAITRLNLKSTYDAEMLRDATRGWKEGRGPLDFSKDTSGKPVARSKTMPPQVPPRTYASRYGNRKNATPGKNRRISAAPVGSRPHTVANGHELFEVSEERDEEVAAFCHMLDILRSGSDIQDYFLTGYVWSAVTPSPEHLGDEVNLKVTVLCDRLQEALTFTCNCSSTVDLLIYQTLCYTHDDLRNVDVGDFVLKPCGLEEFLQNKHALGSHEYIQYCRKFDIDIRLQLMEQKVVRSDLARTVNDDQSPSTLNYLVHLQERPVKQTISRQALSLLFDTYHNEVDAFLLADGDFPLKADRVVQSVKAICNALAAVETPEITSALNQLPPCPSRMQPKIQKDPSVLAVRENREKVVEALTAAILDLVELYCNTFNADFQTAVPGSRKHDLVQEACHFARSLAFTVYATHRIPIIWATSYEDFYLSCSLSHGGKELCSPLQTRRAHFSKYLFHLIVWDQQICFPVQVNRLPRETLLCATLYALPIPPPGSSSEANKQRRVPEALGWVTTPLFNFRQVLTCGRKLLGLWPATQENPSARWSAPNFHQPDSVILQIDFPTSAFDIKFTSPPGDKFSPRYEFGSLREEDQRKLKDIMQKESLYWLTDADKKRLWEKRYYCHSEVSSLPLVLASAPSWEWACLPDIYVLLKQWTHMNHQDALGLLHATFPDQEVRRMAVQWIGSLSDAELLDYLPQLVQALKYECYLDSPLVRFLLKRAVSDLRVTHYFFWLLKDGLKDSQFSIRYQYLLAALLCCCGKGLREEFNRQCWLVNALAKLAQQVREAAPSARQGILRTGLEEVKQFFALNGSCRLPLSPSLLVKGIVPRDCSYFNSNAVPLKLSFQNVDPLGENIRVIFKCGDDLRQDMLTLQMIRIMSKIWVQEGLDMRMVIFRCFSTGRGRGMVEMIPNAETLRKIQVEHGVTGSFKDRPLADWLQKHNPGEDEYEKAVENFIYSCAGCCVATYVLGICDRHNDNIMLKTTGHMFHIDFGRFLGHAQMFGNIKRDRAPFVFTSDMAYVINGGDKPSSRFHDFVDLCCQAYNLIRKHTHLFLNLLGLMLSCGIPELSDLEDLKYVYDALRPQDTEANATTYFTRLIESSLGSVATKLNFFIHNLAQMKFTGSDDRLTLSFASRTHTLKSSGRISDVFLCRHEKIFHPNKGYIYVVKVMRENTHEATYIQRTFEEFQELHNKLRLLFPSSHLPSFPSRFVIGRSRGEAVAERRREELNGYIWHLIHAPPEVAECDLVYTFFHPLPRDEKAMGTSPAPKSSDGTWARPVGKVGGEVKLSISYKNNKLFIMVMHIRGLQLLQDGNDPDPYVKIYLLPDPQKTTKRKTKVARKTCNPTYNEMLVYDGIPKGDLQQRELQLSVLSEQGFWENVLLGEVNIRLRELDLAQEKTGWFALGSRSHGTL
Chain of Phosphatidylinositol 4,5-bisphosphate 3-kinase catalytic subunit beta isoform (P42338 whole entry, canonical isoform): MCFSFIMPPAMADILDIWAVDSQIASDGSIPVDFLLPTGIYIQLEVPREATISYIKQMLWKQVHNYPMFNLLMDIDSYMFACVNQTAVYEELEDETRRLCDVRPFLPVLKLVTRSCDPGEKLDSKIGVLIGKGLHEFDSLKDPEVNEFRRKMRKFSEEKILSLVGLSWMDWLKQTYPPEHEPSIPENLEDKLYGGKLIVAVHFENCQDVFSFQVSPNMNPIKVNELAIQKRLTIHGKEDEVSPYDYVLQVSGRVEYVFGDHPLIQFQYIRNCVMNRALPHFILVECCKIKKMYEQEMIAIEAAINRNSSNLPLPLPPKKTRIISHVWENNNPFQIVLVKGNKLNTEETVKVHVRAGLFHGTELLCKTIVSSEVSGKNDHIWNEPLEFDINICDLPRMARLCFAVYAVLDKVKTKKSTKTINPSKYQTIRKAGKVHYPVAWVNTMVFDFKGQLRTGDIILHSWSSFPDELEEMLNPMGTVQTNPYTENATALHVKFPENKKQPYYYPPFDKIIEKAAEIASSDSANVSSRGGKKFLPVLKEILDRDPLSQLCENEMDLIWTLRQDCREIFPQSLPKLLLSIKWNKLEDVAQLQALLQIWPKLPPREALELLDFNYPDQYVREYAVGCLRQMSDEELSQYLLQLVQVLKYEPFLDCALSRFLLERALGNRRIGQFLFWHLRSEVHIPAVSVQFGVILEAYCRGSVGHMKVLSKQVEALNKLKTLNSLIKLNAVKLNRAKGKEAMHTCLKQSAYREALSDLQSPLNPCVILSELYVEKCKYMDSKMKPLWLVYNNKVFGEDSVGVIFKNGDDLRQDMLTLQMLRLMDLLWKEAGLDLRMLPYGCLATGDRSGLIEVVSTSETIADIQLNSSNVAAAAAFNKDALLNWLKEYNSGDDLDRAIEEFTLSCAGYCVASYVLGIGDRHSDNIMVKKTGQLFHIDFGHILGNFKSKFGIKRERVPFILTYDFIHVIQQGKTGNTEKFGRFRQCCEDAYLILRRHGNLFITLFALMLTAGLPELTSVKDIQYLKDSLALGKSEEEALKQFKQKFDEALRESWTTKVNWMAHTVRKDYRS
Chain of Phosphatidylinositol 4,5-bisphosphate 3-kinase catalytic subunit gamma isoform (P48736 whole entry, canonical isoform): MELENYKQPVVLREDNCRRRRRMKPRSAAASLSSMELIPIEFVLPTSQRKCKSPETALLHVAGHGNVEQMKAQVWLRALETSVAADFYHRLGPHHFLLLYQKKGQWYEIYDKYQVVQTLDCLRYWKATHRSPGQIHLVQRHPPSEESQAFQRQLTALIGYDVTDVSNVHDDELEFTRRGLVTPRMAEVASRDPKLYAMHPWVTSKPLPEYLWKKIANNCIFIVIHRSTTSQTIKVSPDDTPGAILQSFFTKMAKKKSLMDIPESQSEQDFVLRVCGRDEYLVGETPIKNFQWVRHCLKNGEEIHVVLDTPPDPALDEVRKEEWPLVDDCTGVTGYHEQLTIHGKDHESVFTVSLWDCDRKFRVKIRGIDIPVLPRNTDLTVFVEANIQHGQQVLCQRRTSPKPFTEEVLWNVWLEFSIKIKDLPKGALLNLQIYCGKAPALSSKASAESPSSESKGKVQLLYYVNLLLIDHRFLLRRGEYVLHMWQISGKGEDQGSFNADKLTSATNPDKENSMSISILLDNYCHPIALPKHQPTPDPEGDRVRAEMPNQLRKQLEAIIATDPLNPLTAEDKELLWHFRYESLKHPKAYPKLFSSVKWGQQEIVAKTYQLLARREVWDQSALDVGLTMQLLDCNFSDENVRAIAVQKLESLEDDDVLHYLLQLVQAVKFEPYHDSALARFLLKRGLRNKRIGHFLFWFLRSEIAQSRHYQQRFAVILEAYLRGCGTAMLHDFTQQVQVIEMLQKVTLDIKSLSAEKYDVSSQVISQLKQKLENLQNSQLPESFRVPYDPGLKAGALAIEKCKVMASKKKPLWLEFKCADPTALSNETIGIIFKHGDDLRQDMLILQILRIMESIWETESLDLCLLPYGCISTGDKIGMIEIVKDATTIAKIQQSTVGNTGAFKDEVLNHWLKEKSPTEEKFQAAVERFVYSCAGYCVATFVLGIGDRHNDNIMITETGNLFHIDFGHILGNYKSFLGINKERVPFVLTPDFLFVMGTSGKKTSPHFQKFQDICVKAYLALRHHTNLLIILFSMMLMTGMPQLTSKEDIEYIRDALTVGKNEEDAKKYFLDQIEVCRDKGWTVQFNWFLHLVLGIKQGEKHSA

As to `Cc1ccc([N+](=O)[O-])cc1Sc1nc(-c2cnc3ccc(Cl)cn23)cs1`, the IC50 with A375 (human) was determined as 3370 nM; in series [1], 82 nM.

The compound `Cc1nc2ccc(Cl)cn2c1-c1ccn(S(=O)(=O)c2ccc([N+](=O)[O-])cc2)n1` showed an IC50 in series [1] greater than 30000 nM.

Take `Cc1ccc([N+](=O)[O-])cc1[S+]([O-])c1nc(-c2cnc3ccc(Cl)cn23)cs1` (centres undefined): the IC50 with A375 (human) turned out to be 270 nM; in series [1], 31 nM.

As for `Cc1nc2ccc(Cl)cn2c1-c1ccn(S(=O)(=O)c2ccc(F)cc2)n1`, 760 nM corresponded to half-maximal inhibition in series [1] (IC50).

On to `O=c1cc(N2CCOCC2)oc2c(-c3ccccc3)cccc12` [LY-294002], for which the values for the 50% inhibitory concentration (IC50) (with A375 (human); in series [2]) were 8400 nM and 2100 nM, respectively.

Take `Cc1ccc([N+](=O)[O-])cc1S(=O)(=O)c1nc(-c2cnc3ccc(Cl)cn23)cs1.Cl`: in the series on HeLa [3], the Activity was 37%. Also, the concentration for half-maximal inhibition (IC50) in series [4] is 230 nM; in the series with A375 (human) it was 140 nM; in the series with HeLa [5], 210 nM; in series [6], 170 nM; in series [1] it was 2.8 nM; in series [2] it was 100 nM. Besides, the half-life in series [7] is 2.6 h.

In the case of `Cc1ccc([N+](=O)[O-])cc1S(=O)(=O)n1ccc(-c2c(C)nc3ccc(Br)cn23)n1`, the half-maximal inhibitory concentration (IC50) turned out to be 730 nM in the series with A375 (human) and 3.1 nM in series [1].

Turning to `Cc1nc2ccccn2c1-c1ccn(S(=O)(=O)c2ccc(F)cc2)n1`, the results for the 50% inhibitory concentration (IC50) (with A375 (human); in series [1]) were 23000 nM and 670 nM, respectively.

On to `Cc1ccc([N+](=O)[O-])cc1S(=O)(=O)n1ccc(-c2c(C)nc3ccc(Cl)cn23)n1`, for which the figures for the IC50 (with A375 (human); in series [1]) were 830 nM and 2.8 nM, respectively.

With `Cc1ccc([N+](=O)[O-])cc1S(=O)(=O)n1ccc(-c2cnc3ccc(Br)cn23)n1`, the IC50 in the series with A375 (human) turned out to be 170 nM; in series [1], 1.8 nM.

As for `Cc1nc2ccc(Cl)cn2c1-c1ccn(S(=O)(=O)c2cccc([N+](=O)[O-])c2)n1`, the 50% inhibitory concentration (IC50) in series [1] was 280 nM.

Consider `O=[N+]([O-])c1ccc(CO)c([S+]([O-])c2nc(-c3cnc4ccc(Cl)cn34)cs2)c1` (centres undefined), for which the values for the IC50 (in the series with A375 (human); in series [1]) were 19000 nM and 20 nM, respectively.

Consider `Cc1ccc([N+](=O)[O-])cc1S(=O)(=O)n1ccc(-c2cnc3ccc(Cl)cn23)c1`, for which the half-inhibitory concentration (IC50) with A375 (human) turned out to be 12000 nM; in series [1], 100 nM.

Values taken from ChEMBL document CHEMBL1144502, “Synthesis and biological evaluation of imidazo[1,2-a]pyridine derivatives as novel PI3 kinase p110alpha inhibitors” (Bioorg Med Chem, 2007).
